Assay results taken from ChEMBL document CHEMBL5523707, “Novel Inhibitory Site Revealed by XAP044 Mode of Action on the Metabotropic Glutamate 7 Receptor Venus Flytrap Domain” (J Med Chem, 2024).
Activity calls are given as the source filed them. No cut-off for these calls is given here.

Assays:
[1] = Antagonist activity against LSP4-202-induced rat mGlu7 S237A mutant assessed as decrease in LSP4-202 potency by measuring LSP4-202 pEC50
Rattus norvegicus [2] = organism: Rattus norvegicus; assay: Ratio of pEC50 for antagonist activity against LSP4-202-induced rat mGlu7 activation transfected in HEK293 cells co-transfected with chimeric Gqi9 assessed as decrease in LSP4-202 potency to pEC50 for LSP4-202-induced rat mGlu7 activation transfected in HEK293 cells co-transfected with chimeric Gqi9; type: cell-based
How it was run: (§1)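 IP-One HTRF IP1 read-out in HEK293 transiently expressing rat mGlu7 plus chimeric Gqα9, 24 h after electroporation. LSP4-2022 concentration-response was tested with derivatives at 30 or 100 µM. Gives pEC50, pEC50/pEC50 control ratio, and max as % of LSP4-2022 maximal effect over basal. Triplicates, n independent experiments; paired t-test.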

[3] = Antagonist activity against LSP4-202-induced rat mGlu7 K233D mutant assessed as decrease in LSP4-202 potency by measuring LSP4-202 pEC50
Rattus norvegicus [4] = organism: Rattus norvegicus; assay: Ratio of pEC50 for antagonist activity against LSP4-202 induced rat mGlu7 S229A mutant assessed as decrease in LSP4-202 potency by measuring LSP4-202 pEC50 at 100 uM to pEC50 for LSP4-202-induced rat mGlu7 S229A mutant
[5] = biological target: T1, Metabotropic glutamate receptor 7 (Rattus norvegicus, UniProt P35400); assay: Inhibition of [3H] -LY341495 binding to rat mGlu7 expressed in CHO cell membrane incubated for 30 mins in presence of LY341495 by liquid scintillation analysis; type: cell membranes
T1 sequence (P35400 whole entry): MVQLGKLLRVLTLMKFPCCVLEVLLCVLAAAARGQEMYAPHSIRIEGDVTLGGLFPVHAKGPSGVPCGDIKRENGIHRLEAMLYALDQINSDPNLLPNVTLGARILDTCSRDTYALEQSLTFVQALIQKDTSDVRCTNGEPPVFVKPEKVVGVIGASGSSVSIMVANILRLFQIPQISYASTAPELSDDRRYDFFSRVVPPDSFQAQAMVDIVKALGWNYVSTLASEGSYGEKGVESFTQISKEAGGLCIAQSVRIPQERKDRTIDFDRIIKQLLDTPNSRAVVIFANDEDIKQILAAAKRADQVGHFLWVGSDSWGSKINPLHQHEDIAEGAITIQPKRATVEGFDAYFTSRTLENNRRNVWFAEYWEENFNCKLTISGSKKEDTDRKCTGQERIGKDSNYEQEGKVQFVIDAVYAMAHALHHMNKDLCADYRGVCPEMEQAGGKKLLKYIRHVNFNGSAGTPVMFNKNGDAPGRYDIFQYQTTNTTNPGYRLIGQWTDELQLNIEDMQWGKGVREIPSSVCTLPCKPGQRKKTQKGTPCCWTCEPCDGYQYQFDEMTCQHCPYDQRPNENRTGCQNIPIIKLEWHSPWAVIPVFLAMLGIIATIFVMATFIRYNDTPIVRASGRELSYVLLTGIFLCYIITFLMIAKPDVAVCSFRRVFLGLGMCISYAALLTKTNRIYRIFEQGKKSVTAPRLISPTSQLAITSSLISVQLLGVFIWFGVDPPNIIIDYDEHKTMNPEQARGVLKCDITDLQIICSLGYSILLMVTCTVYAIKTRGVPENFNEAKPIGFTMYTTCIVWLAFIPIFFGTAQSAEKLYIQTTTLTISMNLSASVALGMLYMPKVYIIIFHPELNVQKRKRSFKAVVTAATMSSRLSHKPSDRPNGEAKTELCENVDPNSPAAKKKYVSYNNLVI

Rattus norvegicus [6] = organism: Rattus norvegicus; assay: Ratio of pEC50 for antagonist activity against LSP4-202-induced rat mGlu7 S237A mutant assessed as decrease in LSP4-202 potency to pEC50 for LSP4-202-induced rat mGlu7 S237A mutant; conditions: filed as antagonist
Rattus norvegicus [7] = organism: Rattus norvegicus; assay: Ratio of pEC50 for antagonist activity against LSP4-202-induced rat mGlu7 K233A mutant assessed as decrease in LSP4-202 potency to pEC50 for LSP4-202-induced rat mGlu7 K233A mutant; conditions: filed as antagonist
Rattus norvegicus [8] = organism: Rattus norvegicus; assay: Ratio of pEC50 for antagonist activity against LSP4-202 induced wild type rat mGlu7 assessed as decrease in LSP4-202 potency by measuring LSP4-202 pEC50 at 10 uM to pEC50 for LSP4-202-induced wild type rat mGlu7
Rattus norvegicus [9] = organism: Rattus norvegicus; assay: Ratio of pEC50 for antagonist activity against LSP4-202-induced rat mGlu7 S229A mutant assessed as decrease in LSP4-202 potency to pEC50 for LSP4-202-induced rat mGlu7 S229A mutant; conditions: filed as antagonist
[10] = Antagonist activity at LSP4-202-induced rat mGlu7 K233S mutant assessed as decrease in LSP4-202 potency by measuring LSP4-202 pEC50
Rattus norvegicus [11] = organism: Rattus norvegicus; assay: Ratio of pEC50 for antagonist activity against LSP4-202-induced wild type rat mGlu7 assessed as decrease in LSP4-202 potency to pEC50 for LSP4-202-induced wild type rat mGlu7; conditions: filed as antagonist
Rattus norvegicus [12] = organism: Rattus norvegicus; assay: Ratio of pEC50 for antagonist activity against LSP4-202 induced wild type rat mGlu7 assessed as decrease in LSP4-202 potency by measuring LSP4-202 pEC50 at 30 uM to pEC50 for LSP4-202-induced wild type rat mGlu7
[13] = biological target: Metabotropic glutamate receptor 7 (Rattus norvegicus) (UniProt P35400); assay: Non-competitive antagonist activity against rat mGlu7 receptor assessed as decrease in L-AP4 effect at 1 to 100 uM; conditions: filed as antagonist, dose 1-100 µM
Metabotropic glutamate receptor 7 (Rattus norvegicus), sequence (P35400 whole entry): as above

Rattus norvegicus [14] = organism: Rattus norvegicus; assay: Ratio of pEC50 for antagonist activity against LSP4-202 induced rat mGlu7 S229A mutant assessed as decrease in LSP4-202 potency by measuring LSP4-202 pEC50 at 30 uM to pEC50 for LSP4-202-induced rat mGlu7 S229A mutant
Rattus norvegicus [15] = organism: Rattus norvegicus; assay: Ratio of pEC50 for antagonist activity against LSP4-202 induced wild type rat mGlu7 assessed as decrease in LSP4-202 potency by measuring LSP4-202 pEC50 at 3 uM to pEC50 for LSP4-202-induced wild type rat mGlu7
[16] = Antagonist activity against LSP4-202-induced rat mGlu7 […] mutant assessed as decrease in LSP4-202 potency by measuring LSP4-202 pEC50 at 10 uM
[17] = Antagonist activity against LSP4-202-induced rat mGlu7 K233A mutant assessed as decrease in LSP4-202 potency by measuring LSP4-202 pEC50
[18] = Antagonist activity against LSP4-202-induced rat mGlu7 […] mutant assessed as decrease in LSP4-202 potency by measuring LSP4-202 pEC50 at 100 uM
Rattus norvegicus [19] = organism: Rattus norvegicus; assay: Ratio of pEC50 for antagonist activity against LSP4-202 induced rat mGlu7 S229A mutant assessed as decrease in LSP4-202 potency by measuring LSP4-202 pEC50 at 10 uM to pEC50 for LSP4-202-induced rat mGlu7 S229A mutant
[20] = Antagonist activity against LSP4-202-induced rat mGlu7 […] mutant assessed as decrease in LSP4-202 potency by measuring LSP4-202 pEC50 at 30 uM
[21] = biological target: T1, Metabotropic glutamate receptor 7; assay: Antagonist activity against rat mGlu7 activation transfected in HEK293 cells co-transfected with chimeric Gqi9 incubated for 24 hrs in presence of LSP4-2022 by IP-one HTRF assay; type: functional, cell-based; conditions: read-out: IC50
How it was run: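 Inhibition curves were run with increasing inhibitor concentrations against IP1 production by 30 µM LSP4-2022. Rat mGlu7 was co-expressed with Gqα9 in HEK293 and assayed 24 h post-transfection with IP-One HTRF. IC50/pIC50 are means ± sem of independent experiments in triplicates. pIC50 compared to reference by unpaired t-test.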

Rattus norvegicus [22] = organism: Rattus norvegicus; assay: Ratio of pEC50 for antagonist activity against LSP4-202 induced wild type rat mGlu7 assessed as decrease in LSP4-202 potency by measuring LSP4-202 pEC50 at 1 uM to pEC50 for LSP4-202-induced wild type rat mGlu7
[23] = Antagonist activity against LSP4-202-induced rat mGlu7 S229A mutant assessed as decrease in LSP4-202 potency by measuring LSP4-202 pEC50
[24] = biological target: Metabotropic glutamate receptor 7 (Rattus norvegicus) (UniProt P35400); assay: Antagonist activity against LSP4-202-induced rat mGlu7 activation transfected in HEK293 cells co-transfected with chimeric Gqi9 assessed as decrease in LSP4-202 potency by measuring LSP4-202 maximum efficacy at 30 to 100 uM incubated for 24 hrs by IP-one HTRF assay relative to control; type: functional, cell-based; conditions: filed as antagonist, dose 30-100 µM; how it was run: as §1
Rattus norvegicus [25] = organism: Rattus norvegicus; assay: Ratio of pEC50 for antagonist activity against LSP4-202-induced rat mGlu7 K233S mutant assessed as decrease in LSP4-202 potency to pEC50 for LSP4-202-induced rat mGlu7 K233S mutant; conditions: filed as antagonist
Rattus norvegicus [26] = organism: Rattus norvegicus; assay: Ratio of pEC50 for antagonist activity at LSP4-202-induced rat mGlu7 K233D mutant assessed as decrease in LSP4-202 potency to pEC50 for LSP4-202-induced rat mGlu7 K233D mutant; conditions: filed as antagonist

O=c1c(Oc2ccc(I)cc2)coc2cc(O)ccc12
pEC50 [1]: 3.7
Ratio (Rattus norvegicus [2]): 0.82
pEC50 [3]: 3.56
Ratio (Rattus norvegicus [4]): 1
IC50 [5]: 80 nM
Ratio (Rattus norvegicus [6]): 0.78
Ratio (Rattus norvegicus [7]): 0.88
Ratio (Rattus norvegicus [8]): 0.91
Ratio (Rattus norvegicus [9]): 1.02
pEC50 [10]: 4.25
Ratio (Rattus norvegicus [11]): 0.83
Ratio (Rattus norvegicus [12]): 0.83
Activity [13]: Active
Ratio (Rattus norvegicus [14]): 0.9
Ratio (Rattus norvegicus [15]): 0.94
EC50 [16]: 25 µM
pEC50 [16]: 4.6
pEC50 [17]: 3.58
EC50 [18]: 10.9 µM
pEC50 [18]: 4.99
Ratio (Rattus norvegicus [19]): 0.96
EC50 [20]: 49.5 µM
pEC50 [20]: 4.32
IC50 [21]: 4.33 µM
Ratio (Rattus norvegicus [22]): 0.96
pEC50 [23]: 4.99
Emax [24]: 96.4%
Ratio (Rattus norvegicus [25]): 0.88
Ratio (Rattus norvegicus [26]): 0.93
